Experimental data reported in ChEMBL document CHEMBL1221240, “An efficient one-pot synthesis of heterocycle-fused 1,2,3-triazole derivatives as anti-cancer agents” (Bioorg Med Chem Lett, 2010).
Values after ≈ are worked out from the molar mass of the structure shown.

How the values were obtained:
Type in all cases: functional, cell-based
A-431 = assay: Cytotoxicity against human A431 cells by MTT assay
Summary of the method: (§1)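 In vitro MTT assay on human tumour cells: myeloid leukaemia K562 and HL-60, ovarian carcinoma Skov-3, epidermoid carcinoma A431, and lung adenocarcinoma A549. IC50 is the concentration that lowers optical density of treated cells by 50% relative to untreated cells. Values are means of three independent determinations.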

A549 = assay: Cytotoxicity against human A549 cells by MTT assay; summary of the method: as §1
K562 = assay: Cytotoxicity against human K562 cells by MTT assay; summary of the method: as §1
HL-60 = assay: Cytotoxicity against human HL60 cells by MTT assay; summary of the method: as §1
SK-OV-3 = assay: Cytotoxicity against human SKOV3 cells by MTT assay; summary of the method: as §1
HepG2 = assay: Cytotoxicity against human HepG2 cells by MTT assay

COc1ccc(C(=O)c2nnn3c2NCCC3)cc1
IC50 (A-431): 64.4 µg/mL (≈ 249 µM) | IC50 (A549): > 200 µg/mL | IC50 (K562): 3.4 µg/mL (≈ 13.2 µM) | IC50 (HL-60): > 200 µg/mL | IC50 (SK-OV-3): 190 µg/mL (≈ 736 µM) | IC50 (HepG2): > 200 µg/mL

COc1ccc(C(=O)c2nnn3c2NCC3)cc1
IC50 (A-431): > 200 µg/mL | IC50 (A549): > 200 µg/mL | IC50 (K562): 2.8 µg/mL (≈ 11.5 µM) | IC50 (HL-60): > 200 µg/mL | IC50 (SK-OV-3): 159 µg/mL (≈ 651 µM) | IC50 (HepG2): > 200 µg/mL

Cc1ccc(C(=O)c2nnn3c2NCC3)cc1
IC50 (A-431): > 200 µg/mL | IC50 (A549): > 200 µg/mL | IC50 (K562): 9.4 µg/mL (≈ 41.2 µM) | IC50 (HL-60): > 200 µg/mL | IC50 (SK-OV-3): > 200 µg/mL | IC50 (HepG2): > 200 µg/mL

CC(=O)c1nnn2c1NCC2
IC50 (A-431): > 200 µg/mL | IC50 (A549): > 200 µg/mL | IC50 (K562): > 200 µg/mL | IC50 (HL-60): > 200 µg/mL | IC50 (SK-OV-3): > 200 µg/mL | IC50 (HepG2): > 200 µg/mL

O=C(c1ccccc1)c1nnn2c1NCCC2
IC50 (A-431): > 200 µg/mL | IC50 (A549): > 200 µg/mL | IC50 (K562): 28.6 µg/mL (≈ 125 µM) | IC50 (HL-60): > 200 µg/mL | IC50 (SK-OV-3): > 200 µg/mL | IC50 (HepG2): > 200 µg/mL

O=C(c1ccc(Cl)cc1)c1nnn2c1NCC2
IC50 (A-431): 57.6 µg/mL (≈ 232 µM) | IC50 (A549): > 200 µg/mL | IC50 (K562): 16.1 µg/mL (≈ 64.7 µM) | IC50 (HL-60): > 200 µg/mL | IC50 (SK-OV-3): > 200 µg/mL | IC50 (HepG2): > 200 µg/mL

O=C(c1ccc(Cl)cc1)c1nnn2c1NCCC2
IC50 (A-431): > 200 µg/mL | IC50 (A549): > 200 µg/mL | IC50 (K562): 3.2 µg/mL (≈ 12.2 µM) | IC50 (HL-60): > 200 µg/mL | IC50 (SK-OV-3): > 200 µg/mL | IC50 (HepG2): > 200 µg/mL

COc1ccc(C(=O)c2nnn3c2OCC3)cc1
IC50 (A-431): 1.9 µg/mL (≈ 7.75 µM) | IC50 (A549): 58 µg/mL (≈ 237 µM) | IC50 (K562): 1 µg/mL (≈ 4.08 µM) | IC50 (HL-60): 21.1 µg/mL (≈ 86 µM) | IC50 (SK-OV-3): 9.6 µg/mL (≈ 39.1 µM) | IC50 (HepG2): > 200 µg/mL

O=C(c1ccccc1)c1nnn2c1NCC2
IC50 (A-431): > 200 µg/mL | IC50 (A549): > 200 µg/mL | IC50 (K562): 92 µg/mL (≈ 429 µM) | IC50 (HL-60): > 200 µg/mL | IC50 (SK-OV-3): > 200 µg/mL | IC50 (HepG2): > 200 µg/mL

O=C(c1ccc(Cl)cc1)c1nnn2c1OCC2
IC50 (A-431): 3.8 µg/mL (≈ 15.2 µM) | IC50 (A549): 42 µg/mL (≈ 168 µM) | IC50 (K562): > 200 µg/mL | IC50 (HL-60): 6.5 µg/mL (≈ 26 µM) | IC50 (SK-OV-3): 8.6 µg/mL (≈ 34.4 µM) | IC50 (HepG2): > 200 µg/mL

Cc1ccc(C(=O)c2nnn3c2OCC3)cc1
IC50 (A-431): 12.7 µg/mL (≈ 55.4 µM) | IC50 (A549): 79 µg/mL (≈ 345 µM) | IC50 (K562): 127 µg/mL (≈ 554 µM) | IC50 (HL-60): 13.7 µg/mL (≈ 59.8 µM) | IC50 (SK-OV-3): 8.5 µg/mL (≈ 37.1 µM) | IC50 (HepG2): 198 µg/mL (≈ 864 µM)

O=C(c1ccccc1)c1nnn2c1OCC2
IC50 (A-431): 10.8 µg/mL (≈ 50.2 µM) | IC50 (A549): 78 µg/mL (≈ 362 µM) | IC50 (K562): > 200 µg/mL | IC50 (HL-60): 17.2 µg/mL (≈ 79.9 µM) | IC50 (SK-OV-3): 66.1 µg/mL (≈ 307 µM) | IC50 (HepG2): > 200 µg/mL

Cc1ccc(C(=O)c2nnn3c2NCCC3)cc1
IC50 (A-431): > 200 µg/mL | IC50 (A549): > 200 µg/mL | IC50 (K562): 1.5 µg/mL (≈ 6.19 µM) | IC50 (HL-60): > 200 µg/mL | IC50 (SK-OV-3): 124 µg/mL (≈ 512 µM) | IC50 (HepG2): > 200 µg/mL
